Hits are enriched below; roughly 0.81% of the tested compounds scored in any of these assays.
TNAP act hiacc – increases human TNAP activity under high phosphate acceptor concentration. P05186. purified TNAP, CDP-star luminescence, 1 M DEA, 30 min; stronger effect = higher value; 0 = EDTA background, 1 = DMSO-only activity. activation factor at 20 µM. 200,000 tested, under 10 active;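 active = activation factor at least 2 at 20 µM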
Target sequence (P05186 whole entry, looked up): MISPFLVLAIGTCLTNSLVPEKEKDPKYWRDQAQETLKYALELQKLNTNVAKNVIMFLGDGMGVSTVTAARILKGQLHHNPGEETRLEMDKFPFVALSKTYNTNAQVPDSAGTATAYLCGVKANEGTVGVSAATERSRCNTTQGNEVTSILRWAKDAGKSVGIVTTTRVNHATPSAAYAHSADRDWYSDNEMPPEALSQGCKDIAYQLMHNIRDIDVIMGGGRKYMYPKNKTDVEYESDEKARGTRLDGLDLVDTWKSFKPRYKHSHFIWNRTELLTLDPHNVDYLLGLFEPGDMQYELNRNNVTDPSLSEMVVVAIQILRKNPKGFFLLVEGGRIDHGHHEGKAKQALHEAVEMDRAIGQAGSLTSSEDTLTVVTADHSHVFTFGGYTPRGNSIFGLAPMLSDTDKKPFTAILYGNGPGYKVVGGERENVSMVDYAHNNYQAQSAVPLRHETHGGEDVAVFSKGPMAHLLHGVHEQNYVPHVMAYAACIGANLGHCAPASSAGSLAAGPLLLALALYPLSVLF
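Assay system: human TNAP; Input: enzyme diluted 1/800 final; Reagent: CDP-star luminogenic substrate at 100 µM final; Timing: 30 min, room temperature; Signal: luminescence; Evaluation: TNAP activation factor scaled between EDTA and DMSO control wells.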
TNAP inh noacc – inhibitors of human TNAP without phosphate acceptor; 0.26% of 200,000 active; inhibition, % at 20 µM; P05186; purified TNAP, CDP-star luminescence, 30 min;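 active = tissue-nonspecific alkaline phosphatase inhibition above about 50% at 20 µM in the single-dose screen, limit read from the data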;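 note: 0% = DMSO negative control and 100% = EDTA positive control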
zVAD death inh – blocks zVAD induced death of L929 cells. L929 zVAD necroptosis rescue, ATP luminescence, 24 h; with zVAD 60 µM. viability rescue, % at 10 µM. 0.38% of 220,000 active. AID 1377;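 active = activation, scaled between plate controls, above about 75%, limit read from the data; inactive = activation under that limit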;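 note: 0% = zVAD with DMSO and 100% = DMSO alone without zVAD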
TNF necrop inh – inhibitors of TNF-alpha induced necroptosis in Jurkat FADD-/- cells | Jurkat FADD-/- TNF necroptosis rescue, ATP luminescence, 24 h; 0 = TNF only, 100 = no-TNF cells | activation (protection from cell death), % at 10 µM | 0.068% of 220,000 active | AID 463075;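 active = activation, meaning protection from cell death, of at least 50% relative to plate controls; inactive = activation below 50%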;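 note: necroptosis triggered by 40 ng/mL TNF-alpha added together with compound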
sdo1 growth – restores growth of sdo1-depleted yeast; AID 817; z-score at 10 µM; S. cerevisiae sdo1-depleted JHY4D growth rescue, OD600 30 h; stronger effect = higher value; pdr5 snq2 efflux-pump mutant strain; 0.21% of 140,000 active;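 active = z-score above 3 at both the 24 hr and the 30 hr optical density reads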;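 note: z-score against mean and SD of all compound wells on the same plate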
TNAP inh hiacc – blocks human TNAP under high phosphate acceptor concentration | P05186 | purified TNAP, CDP-star luminescence, 1 M DEA | inhibition, % at 20 µM | 0.03% of 200,000 active | AID 1135;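 active = over 50% inhibition of tissue-nonspecific alkaline phosphatase at 20 µM in the single-dose screen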;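 note: plate controls were DMSO wells for no effect and EDTA-quenched wells as full inhibition for full effect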
zVAD death conf – confirmed blocker of zVAD induced death in L929 cells | shares compounds with zVAD death inh | L929 zVAD-induced necroptosis rescue, ATP luminescence, 24 h | activation (protection from necroptosis), % at 10 µM | 16% of 760 active;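 active = mean protection from necroptosis of at least 50% over duplicate tests; inactive = mean protection below 50%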;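 note: 0% = cells with zVAD alone and 100% = vehicle cells without zVAD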
Active calls of the source: *.

O=C(Cn1nnc(-c2ccc(Cl)cc2)n1)NCCC1=CCCCC1 was read as TNAP act hiacc 1.1, TNAP inh noacc -13, zVAD death inh 1, TNF necrop inh -2, sdo1 growth -1.3 and TNAP inh hiacc -8.
COc1ccc(CN2C(=O)c3cccnc3C2Nc2ccc(C)cc2)cc1 (stereo unspecified) was read as TNAP act hiacc 1, TNAP inh noacc -6, zVAD death inh 0, TNF necrop inh 0, sdo1 growth 0.35 and TNAP inh hiacc -5.
For O=C1C2CC=CCC2C(=O)N1Cc1ccccc1Cl (stereo unspecified) the results were TNAP act hiacc 1.1, TNAP inh noacc -10, zVAD death inh 4, TNF necrop inh 9, sdo1 growth -0.83 and TNAP inh hiacc -7.
Screening Cc1c(Br)c(=O)oc2c(Br)c(O)ccc12 returned TNAP act hiacc 1, TNAP inh noacc -13, zVAD death inh 0, TNF necrop inh 0 and TNAP inh hiacc -1.
`Clc1ccc2[nH]c3c(c2c1)CCc1cn[nH]c1-3` gave TNAP act hiacc 0.9, TNAP inh noacc -11, zVAD death inh 101*, TNF necrop inh 90*, sdo1 growth -2.4, TNAP inh hiacc 13 and zVAD death conf 83*.
`CC1CCc2c(sc3ncnc(N4CCN(S(=O)(=O)c5cccc6nonc56)CC4)c23)C1` (stereo unspecified) gave zVAD death inh 0 and TNF necrop inh -1.
`Cc1cn(-c2cc(C(=O)Nc3ccc(C)c(NC(=O)C(=O)c4c[nH]c5ccccc45)c3)cc(C(F)(F)F)c2)cn1` gave zVAD death inh 77*, TNF necrop inh -10 and zVAD death conf 71*.
For c1ccc(Nc2nc(N3CCCCC3)nc(N3CCNCC3)n2)cc1 the results were TNAP act hiacc 1.1, TNAP inh noacc -4, zVAD death inh 77*, TNF necrop inh -2, sdo1 growth -0.92, TNAP inh hiacc -6 and zVAD death conf 2.
CC(=O)Nc1ccc(C(=O)OCc2ccc(Cl)cc2)cc1 was read as TNAP act hiacc 1.1, TNAP inh noacc -14, zVAD death inh 0, TNF necrop inh -2, sdo1 growth -0.75 and TNAP inh hiacc -6.
For CCCCn1c(SCC(=O)N(C)C2CCS(=O)(=O)C2)nc2cc(S(N)(=O)=O)ccc21 (stereo unspecified) the results were zVAD death inh -1 and TNF necrop inh -1.
For Cc1nn(C)cc1CN(C)S(=O)(=O)c1cccc([N+](=O)[O-])c1 the results were TNAP act hiacc 1, TNAP inh noacc 3, zVAD death inh 2, TNF necrop inh 1 and TNAP inh hiacc 2.
Screening COC(=O)c1ccc(N(C(=O)CNC(=O)c2ccco2)C(C(=O)NC2CCCC2)c2ccco2)cc1 (stereo unspecified) returned TNAP act hiacc 1, TNAP inh noacc -3, zVAD death inh 0, TNF necrop inh -1, sdo1 growth 0.41 and TNAP inh hiacc 4.
For CCOC1=NN(c2ccc(Cl)cc2)C(=O)/C1=C\N(C)C the results were TNAP act hiacc 1, TNAP inh noacc -4, zVAD death inh 17, TNF necrop inh 1 and TNAP inh hiacc 3.
Screening Cc1nnsc1SCCNC(=O)Nc1ccc(Cl)cc1 returned TNAP act hiacc 1, TNAP inh noacc -12, zVAD death inh 79*, TNF necrop inh 3, TNAP inh hiacc -4 and zVAD death conf 5.
COc1ccc(NC(=O)c2cc3cccc(OC)c3oc2=Nc2ccc(C(=O)O)cc2)cc1OC was read as TNAP act hiacc 1, TNAP inh noacc -14, zVAD death inh 82*, TNF necrop inh -6, TNAP inh hiacc 5 and zVAD death conf 11.
`CCOC(=O)c1ccc2ncc(-c3ccccc3)nc2c1` gave TNAP act hiacc 1, TNAP inh noacc -9, zVAD death inh 76*, TNF necrop inh 0, TNAP inh hiacc -4 and zVAD death conf 1.
For COc1ccc(-n2cnc3cc(NS(=O)(=O)c4ccc(C)cc4)ccc32)cc1 the results were TNAP act hiacc 1, TNAP inh noacc -7, zVAD death inh 85*, TNF necrop inh 38, sdo1 growth -1.5, TNAP inh hiacc 0 and zVAD death conf 41.
For COC(=O)c1ccc2c(c1)NC(=O)C1CCCN21 (stereo unspecified) the results were sdo1 growth 1.1.
Cc1nnc(SCC(=O)NNC(=O)C(C)C)[nH]c1=O was read as TNAP act hiacc 1, TNAP inh noacc -2, zVAD death inh 0, TNF necrop inh 1, sdo1 growth 0.22 and TNAP inh hiacc -2.
`N#CCCn1cc(/C=N/NC(N)=S)c(-c2ccc(Br)cc2)n1` gave TNAP act hiacc 1, TNAP inh noacc -29, zVAD death inh 3, TNF necrop inh -4 and TNAP inh hiacc 0.
Screening COc1cc(/C=C2/C(=O)c3cccc([N+](=O)[O-])c3C2=O)c(Br)cc1O returned TNAP act hiacc 0.6, TNAP inh noacc 66*, zVAD death inh 1, TNF necrop inh -8, sdo1 growth -0.44 and TNAP inh hiacc 35.
COC(=O)c1c(C)[nH]c(C(=O)OCc2ccc(F)cc2)c1C was read as TNAP act hiacc 1, TNAP inh noacc -10, zVAD death inh 79*, TNF necrop inh 1, sdo1 growth -0.64, TNAP inh hiacc -3 and zVAD death conf 3.
For CCN1C(=O)/C(=C/c2ccc(C)s2)NC1=S the results were TNAP act hiacc 0.9, TNAP inh noacc 23, zVAD death inh 98*, TNF necrop inh 49, sdo1 growth -0.43, TNAP inh hiacc 11 and zVAD death conf 94*.
For Cc1ccccc1/C=N/Nc1nc2ccccc2[nH]1 the results were TNAP act hiacc 1, TNAP inh noacc -18, zVAD death inh 38, TNF necrop inh 8 and TNAP inh hiacc -3.
Cn1c(-n2c(CCCN3C(=O)c4ccccc4C3=O)nc3ccccc3c2=O)nc2ccccc21 was read as TNAP act hiacc 1, TNAP inh noacc -5, zVAD death inh 0, TNF necrop inh -7, sdo1 growth -0.82 and TNAP inh hiacc -2.
For Cn1nnnc1SCc1ccc(C(=O)Nc2nccs2)cc1 the results were TNAP act hiacc 1, TNAP inh noacc -6, zVAD death inh 92*, TNF necrop inh 43, sdo1 growth 1.7, TNAP inh hiacc 1 and zVAD death conf 88*.
For Cc1ccc(CC(=O)N2CCN(C(=O)c3ccco3)CC2)cc1 the results were TNAP act hiacc 1, TNAP inh noacc -12, zVAD death inh 2, TNF necrop inh -1 and TNAP inh hiacc -4.
For O=C(NC(=S)NCc1nc2ccccc2[nH]1)c1ccc(F)cc1 the results were TNAP act hiacc 1, TNAP inh noacc -43, zVAD death inh 84*, TNF necrop inh 18, TNAP inh hiacc -4 and zVAD death conf 17.

Compound activity from PubChem BioAssay.
